Source: ChEMBL document CHEMBL3244217, “Metabolism of cis-delta4-15(S)-15-methylprostaglandin F1alpha methyl ester in the rat” (J Med Chem, 1978)
One block for each compound: values may come before it.

What was measured:
Design in all cases: dose 0.28 mg/kg, route oral
Rattus norvegicus [1] = experiment: Drug level in Sprague-Dawley rat treated with [3H]-cis-delta4-15(S)-15-methylprostaglandin F1alpha methyl ester at 0.28 mg/kg, po assessed compound formation; type: ADME, organism-based; conditions: in vivo
Rattus norvegicus [2] = experiment: Toxicity in Sprague-Dawley rat assessed as diarrhea at 0.28 mg/kg, po after 3 days; type: organism-based; conditions: in vivo, 72 h
Rattus norvegicus [3] = experiment: Drug metabolism in Sprague-Dawley rat assessed as metabolite 5 ((4aR,5R,6R,7aS)-6-hydroxy-5-((S)-3-hydroxy-3-methyloct-1-enyl)hexahydrocyclopenta[b]pyran-2(3H)-one) formation at 0.28 mg/kg, po administered as single dose; type: ADME, organism-based; conditions: in vivo
In short: (§1)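 Urine was extracted on an Amberlite XAD-2 column and partially purified by silicic acid chromatography. Components were then separated by reversed-phase partition chromatography on Sephadex LH-20 (isooctyl alcohol–chloroform–methanol–water, 15:15:114:86), collecting 9-mL fractions. Identification used GC with radioactivity monitoring (3.8% UCW-98, 200 °C) and GC-MS of methyl ester, O-methoxime and trimethylsilyl derivatives; silylation was at 50 °C for 1 h.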

Rattus norvegicus [4] = experiment: Toxicity in Sprague-Dawley rat assessed as depression at 0.28 mg/kg, po after 3 days; type: organism-based; conditions: in vivo, 72 h
Rattus norvegicus [5] = experiment: Toxicity in Sprague-Dawley rat assessed as diarrhea at 0.28 mg/kg, po up to 1 to 3 days; type: organism-based; conditions: in vivo
In short: (§2)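 Fifteen rats were kept in metabolism cages for 17 days. Each morning they received an oral dose of 0.25 mg of tritium-labelled drug (1 × 10^7 dpm). The animals were watched for side effects, including depression, diarrhoea, faecal staining of the abdomen and mortality, over the chronic dosing period.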

Rattus norvegicus [6] = experiment: Toxicity in Sprague-Dawley rat assessed as mortality at 0.28 mg/kg, po; type: organism-based; conditions: in vivo; in short: as §2
Rattus norvegicus [7] = experiment: Drug metabolism in Sprague-Dawley rat assessed as metabolite 4 (15-methyl-2,3,4,5-tetranorprostaglandin F1alpha) formation at 0.28 mg/kg, po administered as single dose; type: ADME, organism-based; conditions: in vivo; in short: as §1
Rattus norvegicus [8] = experiment: Toxicity in Sprague-Dawley rat assessed as fecal stained abdominal area at 0.28 mg/kg, po up to 1 to 3 days; type: organism-based, Abdomen; conditions: in vivo; in short: as §2
Rattus norvegicus [9] = experiment: Drug metabolism in Sprague-Dawley rat assessed as metabolite 3 (15-methyl-2,3-dinorprostaglandin F1alpha) formation at 0.28 mg/kg, po administered as single dose; type: ADME, organism-based; conditions: in vivo; in short: as §1
Rattus norvegicus [10] = experiment: Toxicity in Sprague-Dawley rat assessed as depression at 0.28 mg/kg, po up to 1 to 3 days; type: organism-based; conditions: in vivo; in short: as §2
[11] = Drug excretion in Sprague-Dawley rat feces at 0.28 mg/kg, po administered as single dose within 74 hrs relative to control; type: ADME, organism-based; conditions: faeces, read-out: Drug excretion
In short: (§3)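 Four female Sprague-Dawley rats (Upjohn strain), about 200 g, were fasted overnight and each given one 0.28-mg oral dose of tritium-labeled drug (1.24 × 10^7 dpm) in distilled water by gastric tube. They were then kept in metabolism cages with free food and water, and urine and feces were collected at intervals. Radioactivity was read by liquid scintillation with external-standard quench correction. Urine aliquots (0.2 mL) were counted directly; feces were homogenized in water and aliquots dried and combusted before counting.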

Rattus norvegicus [12] = experiment: Toxicity in Sprague-Dawley rat assessed as fecal stained abdominal area at 0.28 mg/kg, po after 3 days; type: organism-based, Abdomen; conditions: in vivo, 72 h
Rattus norvegicus [13] = experiment: Drug metabolism in Sprague-Dawley rat assessed as metabolite 2 (cis-delta4-15-methylprostaglandin F1alpha) formation at 0.28 mg/kg, po administered as single dose; type: ADME, organism-based; conditions: in vivo; in short: as §1
[14] = Drug excretion in Sprague-Dawley rat urine at 0.28 mg/kg, po administered as single dose within 74 hrs relative to control; type: ADME, organism-based; conditions: read-out: Drug excretion; in short: as §3

Drug metabolism (Rattus norvegicus [1]): metabolite_detected
SMILES: CCCCC[C@](C)(O)/C=C/[C@@H]1[C@@H](CCCCC(=O)O)[C@@H](O)C[C@H]1O

Drug metabolism (Rattus norvegicus [1]): metabolite_detected
SMILES: CCCCC[C@](C)(O)/C=C/[C@@H]1[C@@H](CCC(=O)O)[C@@H](O)C[C@H]1O

Drug metabolism (Rattus norvegicus [1]): metabolite_detected
SMILES: CCCCC[C@](C)(O)/C=C/[C@@H]1[C@H]2CCC(=O)O[C@H]2C[C@H]1O

SMILES: [3H]O[C@H]1C[C@@H](O)[C@H](/C=C/[C@@](C)(O)CCCCC)[C@H]1CC/C=C\CCC(=O)OC
Activity (Rattus norvegicus [2]): Non-toxic | Drug metabolism (Rattus norvegicus [3]): metabolite_detected | Activity (Rattus norvegicus [4]): Non-toxic | Activity (Rattus norvegicus [5]): Toxic | Activity (Rattus norvegicus [6]): Non-toxic | Drug metabolism (Rattus norvegicus [7]): metabolite_detected | Activity (Rattus norvegicus [8]): Toxic | Drug metabolism (Rattus norvegicus [9]): metabolite_detected | Activity (Rattus norvegicus [10]): Toxic | dose excreted at 74 h [11]: 38% | Activity (Rattus norvegicus [12]): Non-toxic | Drug metabolism (Rattus norvegicus [13]): metabolite_detected | dose excreted at 74 h [14]: 30%

Drug metabolism (Rattus norvegicus [1]): metabolite_detected
SMILES: CCCCC[C@](C)(O)/C=C/[C@@H]1[C@@H](CC/C=C\CCC(=O)O)[C@@H](O)C[C@H]1O
